Measured values as given in ChEMBL document CHEMBL1148211, “Cytotoxic lissoclimide-type diterpenes from the molluscs Pleurobranchusalbiguttatus and Pleurobranchus forskalii” (J Nat Prod, 2004).

Key:
[1] = Cytotoxicity against human NCI60 cells; assay type: functional; settings: for TGI: read-out: pTGI (converted)
[2] = system: L1210; experiment: Cytotoxicity against mouse L1210 cells at 63 ug/disk by Valeriote soft agar disk diffusion method; assay type: functional
In short: (§1)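 Corbett–Valeriote soft agar disk diffusion assay. Sample is loaded onto a disk at the stated µg/disk and placed on soft agar cultures of the cells. The read-out is the size of the zone of inhibition around the disk. Zones for the solid tumour line (Colon38) are compared with those for leukaemia cells (L1210) or normal CFU-GM cells to judge differential cytotoxicity.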

[3] = system: MC-38; experiment: Cytotoxicity against […] cells at 63 ug/disk by Valeriote soft agar disk diffusion method; assay type: functional; in short: as §1
[4] = Cytotoxicity against human CFU-GM cells at 63 ug/disk by Valeriote soft agar disk diffusion method; assay type: cell-based; in short: as §1
[5] = Cytotoxicity against human H116 cells at 1.5 ug/mL by Valeriote soft agar disk diffusion method; assay type: functional
In short: (§2)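 Corbett–Valeriote soft agar disk diffusion assay, with doses given per disk. Zones of inhibition around sample disks were compared between solid tumor cells (Colon38, ColonH116, LungH125) and either leukemia cells (L1210 or CEM) or normal CFU-GM cells. Zone sizes were used to score differential (solid tumor-selective) cytotoxicity.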

[6] = Cytotoxicity against human H125 cells at 1.5 ug/mL by Valeriote soft agar disk diffusion method; assay type: functional; in short: as §2
[7] = system: L1210; experiment: Cytotoxicity against mouse L1210 cells at 1.5 ug/mL by Valeriote soft agar disk diffusion method; assay type: functional; in short: as §2
[8] = system: CCRF-CEM; experiment: Cytotoxicity against human CEM cells at 1.5 ug/mL by Valeriote soft agar disk diffusion method; assay type: functional; in short: as §2
[9] = system: MC-38; experiment: Cytotoxicity against […] cells at 1.5 ug/mL by Valeriote soft agar disk diffusion method; assay type: functional; in short: as §2
[10] = system: MC-38; experiment: Cytotoxicity against […] cells at 1.8 ug/mL by Valeriote soft agar disk diffusion method; assay type: functional; in short: as §2
[11] = system: CCRF-CEM; experiment: Cytotoxicity against human CEM cells at 1.5 ug/mL by Valeriote soft agar disk diffusion method
[12] = Cytotoxicity against human H116 cells at 1.5 ug/mL by Valeriote soft agar disk diffusion method
[13] = Cytotoxicity against human H125 cells at 1.5 ug/mL by Valeriote soft agar disk diffusion method
[14] = system: L1210; experiment: Cytotoxicity against mouse L1210 cells at 1.5 ug/mL by Valeriote soft agar disk diffusion method
[15] = system: L1210; experiment: Cytotoxicity against mouse L1210 cells at 113 ug/disk by Valeriote soft agar disk diffusion method; assay type: functional; in short: as §1
[16] = system: MC-38; experiment: Cytotoxicity against […] cells at 113 ug/disk by Valeriote soft agar disk diffusion method; assay type: functional; in short: as §1
[17] = Cytotoxicity against human CFU-GM cells at 113 ug/disk by Valeriote soft agar disk diffusion method; assay type: cell-based; in short: as §1
[18] = system: MC-38; experiment: Cytotoxicity against […] cells at 1.5 ug/mL by Valeriote soft agar disk diffusion method

| Structure (SMILES) | GI50 [1] [nM] | LC50 [1] [nM] | TGI [1] [nM] | Activity [2] [Zone units] | Activity [3] [Zone units] | Activity [4] [Zone units] | Activity [5] [Zone units] | Activity [6] [Zone units] | Activity [7] [Zone units] | Activity [8] [Zone units] | Activity [9] [Zone units] | Activity [10] [Zone units] | Activity [11] [Zone units] | Activity [12] [Zone units] | Activity [13] [Zone units] | Activity [14] [Zone units] | Activity [15] [Zone units] | Activity [16] [Zone units] | Activity [17] [Zone units] | Activity [18] [Zone units] |
| --- | --- | --- | --- | --- | --- | --- | --- | --- | --- | --- | --- | --- | --- | --- | --- | --- | --- | --- | --- | --- |
| CC1=CC(=O)[C@H]2C(C)(C)[C@@H](Cl)[C@H](Cl)C[C@]2(C)[C@H]1C[C@H](O)[C@H]1CC(=O)NC1=O [HATERUMAIMIDE D] | 977 | 44700 | 12300 | – | – | – | – | – | – | – | – | – | – | – | – | – | – | – | – | – |
| C=C1[C@@H](O)C[C@H]2C(C)(C)[C@@H](O)[C@H](Cl)C[C@]2(C)[C@H]1C[C@H](O)[C@H]1CC(=O)NC1=O | – | – | – | 500 | 400 | 100 | – | – | – | – | – | – | – | – | – | – | – | – | – | – |
| C=C1[C@@H](O)C[C@H]2C(C)(C)[C@@H](Cl)[C@H](Cl)C[C@]2(C)[C@H]1C[C@H](O)[C@H]1CC(=O)NC1=O [DICHLOROLISSOCLIMIDE] | 5.5 | 20000 | 123 | – | – | – | 550 | 550 | 550 | 550 | 550 | 550 | 550 | 550 | 550 | 550 | – | – | – | – |
| C=C1CC(=O)[C@H]2C(C)(C)[C@@H](Cl)[C@H](Cl)C[C@]2(C)[C@H]1C[C@H](O)[C@H]1CC(=O)NC1=O | – | – | – | – | – | – | – | – | – | – | – | – | – | – | – | – | 250 | 650 | 350 | – |
| C=C1[C@@H](O)C[C@H]2C(C)(C)C[C@H](Cl)C[C@]2(C)[C@H]1C[C@H](O)[C@H]1CC(=O)NC1=O [CHLOROLISSOCLIMIDE] | 5.75 | 16600 | 129 | – | – | – | 550 | 550 | 550 | 550 | 550 | – | 550 | 550 | 550 | 550 | – | – | – | 550 |
